Legend:
[1] = tested on: Blood; assay: Drug uptake in FCA-induced hypersensitivity rat blood at 3 mg/kg, po administered with NMP as vehicle; details: in vivo
[2] = molecular target: Cytochrome P450 2C9 (Homo sapiens, UniProt P11712); assay: Inhibition of CYP2C9; type: ADME
[3] = tested on: Rattus norvegicus; assay: Reversal of FCA-induced hypersensitivity in orally dosed rat assessed as reduction in weight bearing administered with NMP as vehicle; type: functional; details: po
How it was run: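 Oral dosing in the rat CFA inflammatory pain model was at 1, 3 and 10 mg/kg. The vehicle was 2% NMP, 2% miglyol and 2% solutol–Kleptose in water. Weight bearing was assessed 1 h post-dose. Blood was sampled at 1 h (seven rats), and brain at 10 mg/kg (three rats). ED50 was given in mg/kg.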

[4] = Distribution coefficient, logD at pH 7.4; type: physicochemical; details: octanol/water
How it was run: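 Distribution coefficient between n-octanol and water buffered to pH 7.4; log10 of ratio of equilibrium concentrations of all species.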

[5] = molecular target: Cytochrome P450 2D6 (Homo sapiens, UniProt P10635); assay: Inhibition of CYP2D6; type: ADME
Sequence of Cytochrome P450 2D6 (P10635 whole entry): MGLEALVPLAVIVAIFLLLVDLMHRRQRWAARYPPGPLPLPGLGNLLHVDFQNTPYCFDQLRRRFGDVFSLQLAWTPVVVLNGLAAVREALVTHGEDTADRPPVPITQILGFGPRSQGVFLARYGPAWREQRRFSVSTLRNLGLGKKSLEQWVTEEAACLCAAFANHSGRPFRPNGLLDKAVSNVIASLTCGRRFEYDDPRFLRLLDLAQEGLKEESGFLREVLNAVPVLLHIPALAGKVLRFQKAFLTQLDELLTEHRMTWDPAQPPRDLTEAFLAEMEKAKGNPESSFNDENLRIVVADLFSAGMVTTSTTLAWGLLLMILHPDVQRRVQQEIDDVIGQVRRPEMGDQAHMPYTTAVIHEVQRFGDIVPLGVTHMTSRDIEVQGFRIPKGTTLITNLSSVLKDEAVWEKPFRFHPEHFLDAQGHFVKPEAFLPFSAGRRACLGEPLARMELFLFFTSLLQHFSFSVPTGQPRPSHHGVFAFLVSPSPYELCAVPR

[6] = tested on: Rattus norvegicus; assay: Reversal of FCA-induced hypersensitivity in orally dosed rat assessed as reduction in weight bearing administered with DMSO and PEG400 as vehicle; type: functional; details: po
How it was run: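 Rats with CFA-induced inflammatory pain were dosed orally at 1, 3 and 10 mg/kg or 1, 3, 10 and 30 mg/kg. The vehicle was 1% DMSO, 66% PEG400 and 33% water. Weight bearing was read 1 h post-dose and samples were taken then. Brain:blood ratio was measured in the 10 mg/kg group (n=7). ED50 was derived in mg/kg.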

[7] = Ratio of drug level in brain to blood in FCA-induced hypersensitivity rat at 10 mg/kg, po administered with DMSO and PEG400 as vehicle; type: ADME, organism-based; design: dose 10 mg/kg, route oral
How it was run: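 Rats with CFA-induced inflammatory pain dosed orally at 1, 3, 10 (and 30) mg/kg in 1% DMSO, 66% PEG400, 33% water. Blood and brain sampled 1 h post-dose, alongside the weight-bearing readout. Brain:blood ratio taken from the 10 mg/kg group, mean of seven rats.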

[8] = molecular target: T1, Cytochrome P450 1A2 (Homo sapiens, UniProt P05177); assay: Inhibition of CYP1A2; type: ADME
T1 sequence (P05177 whole entry): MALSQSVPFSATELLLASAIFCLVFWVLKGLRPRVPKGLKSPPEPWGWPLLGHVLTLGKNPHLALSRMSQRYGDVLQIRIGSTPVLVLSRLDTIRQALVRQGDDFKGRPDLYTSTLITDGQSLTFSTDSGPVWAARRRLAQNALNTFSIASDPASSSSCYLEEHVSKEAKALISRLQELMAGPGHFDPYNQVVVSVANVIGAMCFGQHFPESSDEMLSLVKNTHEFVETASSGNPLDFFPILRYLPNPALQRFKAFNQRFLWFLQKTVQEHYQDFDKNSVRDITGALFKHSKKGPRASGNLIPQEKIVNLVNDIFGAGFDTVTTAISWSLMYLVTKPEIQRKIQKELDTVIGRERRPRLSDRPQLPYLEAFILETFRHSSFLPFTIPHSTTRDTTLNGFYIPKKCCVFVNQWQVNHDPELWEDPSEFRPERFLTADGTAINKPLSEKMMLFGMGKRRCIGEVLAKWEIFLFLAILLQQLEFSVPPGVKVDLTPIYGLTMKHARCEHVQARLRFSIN

[9] = molecular target: Cytochrome P450 3A4 (Homo sapiens, UniProt P08684); assay: Inhibition of CYP3A4; type: ADME
Sequence of Cytochrome P450 3A4 (P08684 whole entry): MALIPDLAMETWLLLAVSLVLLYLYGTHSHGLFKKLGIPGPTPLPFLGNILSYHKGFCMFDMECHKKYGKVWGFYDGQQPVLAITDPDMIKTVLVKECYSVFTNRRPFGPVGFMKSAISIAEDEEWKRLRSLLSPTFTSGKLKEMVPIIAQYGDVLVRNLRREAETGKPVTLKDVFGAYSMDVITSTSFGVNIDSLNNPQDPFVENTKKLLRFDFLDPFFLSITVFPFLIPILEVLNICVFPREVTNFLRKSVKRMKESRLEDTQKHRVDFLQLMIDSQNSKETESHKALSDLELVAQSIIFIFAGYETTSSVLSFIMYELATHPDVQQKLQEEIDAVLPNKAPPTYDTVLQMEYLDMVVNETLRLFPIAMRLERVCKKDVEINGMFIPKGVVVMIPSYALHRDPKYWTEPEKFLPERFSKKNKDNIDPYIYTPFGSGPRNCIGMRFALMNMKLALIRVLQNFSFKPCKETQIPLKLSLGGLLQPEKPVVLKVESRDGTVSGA

[10] = tested on: Blood; assay: Drug uptake in FCA-induced hypersensitivity rat blood at 1 mg/kg, po administered with NMP as vehicle; type: ADME, organism-based; design: dose 1 mg/kg, route oral; details: in vivo, read-out: Drug uptake
How it was run: (§1)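 CFA inflammatory pain rats dosed orally at 1, 3 and 10 mg/kg in 2% NMP, 2% miglyol, 2% solutol–Kleptose in water; samples taken 1 h post-dose. Blood levels mean of seven rats; brain level at 10 mg/kg only, mean of three rats.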

[11] = tested on: Brain; assay: Drug uptake in FCA-induced hypersensitivity rat brain at 10 mg/kg, po administered with NMP as vehicle; type: ADME, organism-based; design: dose 10 mg/kg, route oral; details: read-out: Drug uptake, in vivo
How it was run: as §1

[12] = molecular target: T2, Prostaglandin E2 receptor EP1 subtype (Homo sapiens, UniProt P34995); assay: Antagonist activity at PGE2-EP1 receptor assessed as PGE2-induced intracellular calcium mobilization; type: functional, cell-based
T2 sequence (P34995 whole entry): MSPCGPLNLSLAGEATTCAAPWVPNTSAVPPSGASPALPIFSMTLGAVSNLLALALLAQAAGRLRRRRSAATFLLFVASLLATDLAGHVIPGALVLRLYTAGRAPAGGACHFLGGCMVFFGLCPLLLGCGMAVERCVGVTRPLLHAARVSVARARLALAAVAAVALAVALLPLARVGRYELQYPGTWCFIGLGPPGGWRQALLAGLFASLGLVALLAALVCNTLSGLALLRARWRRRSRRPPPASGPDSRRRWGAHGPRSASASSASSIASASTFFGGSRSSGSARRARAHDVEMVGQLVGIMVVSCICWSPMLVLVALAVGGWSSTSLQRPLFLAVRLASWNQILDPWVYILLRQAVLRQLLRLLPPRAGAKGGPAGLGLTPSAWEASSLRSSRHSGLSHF

[13] = tested on: Blood; assay: Drug uptake in FCA-induced hypersensitivity rat blood at 10 mg/kg, po administered with NMP as vehicle; type: ADME, organism-based; design: dose 10 mg/kg, route oral; details: in vivo, read-out: Drug uptake
How it was run: as §1

[14] = molecular target: T3, Prostaglandin E2 receptor EP3 subtype (Homo sapiens, UniProt P43115); assay: Antagonist activity at PGE2-EP3 receptor assessed as PGE2-induced intracellular calcium mobilization; type: functional, cell-based
T3 sequence (P43115 whole entry): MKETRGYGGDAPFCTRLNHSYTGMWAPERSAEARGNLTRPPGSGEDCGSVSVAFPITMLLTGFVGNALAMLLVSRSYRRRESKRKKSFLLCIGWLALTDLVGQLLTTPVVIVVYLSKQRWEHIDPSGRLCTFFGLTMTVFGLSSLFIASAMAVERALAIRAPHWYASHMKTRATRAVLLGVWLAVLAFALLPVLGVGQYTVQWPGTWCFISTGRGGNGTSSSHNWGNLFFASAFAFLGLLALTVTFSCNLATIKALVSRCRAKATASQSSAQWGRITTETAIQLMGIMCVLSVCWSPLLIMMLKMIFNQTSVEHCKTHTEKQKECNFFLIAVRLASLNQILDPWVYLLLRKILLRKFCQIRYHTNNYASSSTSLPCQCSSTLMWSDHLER

[15] = Ratio of drug level in brain to blood in FCA-induced hypersensitivity rat at 10 mg/kg, po administered with NMP as vehicle; type: ADME, organism-based; design: dose 10 mg/kg, route oral
How it was run: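 CFA inflammatory pain model in rats, oral dosing at 1, 3 and 10 mg/kg in 2% NMP, 2% miglyol and 2% solutol–Kleptose in water. Samples taken 1 h post-dose with the weight-bearing readout. Brain concentration measured at 10 mg/kg only; brain:blood ratio is the mean of three rats, with blood levels the mean of seven.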

[16] = molecular target: T2, Prostaglandin E2 receptor EP1 subtype; assay: Displacement of [3H]PGE2 from human PGE2-EP1 receptor expressed in CHO-K1 cells; type: cell-based
[17] = molecular target: T2, Prostaglandin E2 receptor EP1 subtype; assay: Antagonist activity at PGE2-EP1 receptor assessed as PGE2-induced response by schild analysis; type: functional; details: read-out: pA2 (converted)
[18] = molecular target: Cytochrome P450 2C19 (Homo sapiens, UniProt P33261); assay: Inhibition of CYP2C19; type: ADME
Sequence of Cytochrome P450 2C19 (P33261 whole entry): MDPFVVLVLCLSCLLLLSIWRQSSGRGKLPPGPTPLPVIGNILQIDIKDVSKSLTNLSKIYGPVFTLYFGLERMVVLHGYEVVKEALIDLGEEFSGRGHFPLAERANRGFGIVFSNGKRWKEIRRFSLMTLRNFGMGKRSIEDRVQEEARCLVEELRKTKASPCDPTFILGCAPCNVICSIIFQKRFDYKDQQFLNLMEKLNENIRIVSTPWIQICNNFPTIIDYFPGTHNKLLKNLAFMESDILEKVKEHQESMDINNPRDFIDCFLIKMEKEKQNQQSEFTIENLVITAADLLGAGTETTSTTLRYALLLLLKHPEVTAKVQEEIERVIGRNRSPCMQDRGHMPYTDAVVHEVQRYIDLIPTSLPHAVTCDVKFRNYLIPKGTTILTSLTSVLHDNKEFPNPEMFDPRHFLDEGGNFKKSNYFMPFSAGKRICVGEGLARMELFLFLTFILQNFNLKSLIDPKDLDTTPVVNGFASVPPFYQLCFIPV

Sequence of Cytochrome P450 2C9 (P11712 whole entry): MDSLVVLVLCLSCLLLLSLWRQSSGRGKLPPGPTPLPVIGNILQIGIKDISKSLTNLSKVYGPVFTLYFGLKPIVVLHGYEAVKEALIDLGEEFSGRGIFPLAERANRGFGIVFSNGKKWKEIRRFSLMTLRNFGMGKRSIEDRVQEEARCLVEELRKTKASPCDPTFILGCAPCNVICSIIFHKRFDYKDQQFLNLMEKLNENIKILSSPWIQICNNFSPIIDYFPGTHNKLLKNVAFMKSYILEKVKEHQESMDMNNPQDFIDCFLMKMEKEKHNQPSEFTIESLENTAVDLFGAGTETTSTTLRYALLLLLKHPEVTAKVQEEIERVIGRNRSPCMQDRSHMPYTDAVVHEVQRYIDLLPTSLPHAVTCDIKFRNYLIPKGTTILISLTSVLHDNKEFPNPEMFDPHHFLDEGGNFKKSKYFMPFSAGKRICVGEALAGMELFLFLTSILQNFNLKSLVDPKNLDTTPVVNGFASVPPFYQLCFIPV

Work on `Cc1cc(NC(=O)OC(C)C)nn1Cc1cc(Cl)ccc1OCc1ccccc1` yielded a concentration [1] of 749 nM, an IC50 [2] of 17 µM and an ED50 [3] of 4.6 mg/kg. It also gave a logD [4] greater than 3.7, an IC50 [5] greater than 100 µM and an ED50 [6] of 1.89 mg/kg. The Kp [7] was 1.73, the IC50 [8] was 7.8 µM and the IC50 [9] was greater than 81 µM. For the same compound, the concentration [10] was 153 nM, the concentration [11] was 3.33 µM and the Ki [12] was 50.1 nM. It also gave a concentration [13] of 1400 nM, a Ki [14] greater than 10 µM and a Kp [15] of 2.2. For the same compound, the IC50 [16] was 31.6 nM, the Kb [17] was 7.94 nM and the IC50 [18] was greater than 100 µM.
